Source: ChEMBL document CHEMBL1828545, “Synthesis and characterization of novel PUFA esters exhibiting potential anticancer activities: an in vitro study” (Eur J Med Chem, 2011)
Calls of active or inactive are those of the source. The calls are words filed in the database; no cut-off is given here.

What was measured:
HepG2 [1] = assay: Cytotoxicity against human HepG2 cells after 94 hrs by MTT assay; type: functional, cell-based; details: HepG2, 94 h
Outline: (§1)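 Cells seeded at 5 x 10^5 cells/200 µl/well in 96-well plates, grown in medium with 5% FCS. After 24 h, compounds added at 0–15 µM, with ethanol as vehicle control. Incubated 94 h, then medium replaced. MTT (5 mg/ml) added for 2-3 h at 37 °C and dissolved in DMSO. A620 read in triplicate wells. IC50 taken from the concentration giving 50% loss of viability.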

MDA-MB-361 [2] = assay: Cytotoxicity against human MDA-MB-361 cells after 94 hrs by MTT assay; type: functional, cell-based; details: MDA-MB-361, 94 h; outline: as §1
SK-MEL-1 = assay: Cytotoxicity against human SK-MEL-1 cells after 94 hrs by MTT assay; type: functional, cell-based; details: for IC50: SK-MEL-1, 94 h; outline: as §1
A549 = assay: Cytotoxicity against human A549 cells after 94 hrs by MTT assay; type: functional, cell-based; details: for IC50: A549, 94 h; outline: as §1
HL-60 = assay: Cytotoxicity against human HL60 cells after 94 hrs by MTT assay; type: functional, cell-based; details: for IC50: HL-60, 94 h; outline: as §1
HFL1 = assay: Cytotoxicity against human HFL1 cells after 94 hrs by MTT assay; type: cell-based; details: hfl1, 94 h; outline: as §1
MDA-MB-361 [3] = assay: Modulation of lipid peroxidation in human MDA-MB-361 cells assessed as malondialdehyde production assessed per 10^6 cells at 25 to 100 uM after 24 hrs by thiobarbituric acid assay; type: functional
Outline: (§2)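 Cells exposed for 24 h to vehicle or to 25, 50 or 100 µM compound. Malondialdehyde measured spectrophotometrically by thiobarbituric acid assay and expressed as nmol MDA per 10^6 cells. Means ± SD of five experiments.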

MDA-MB-361 [4] = assay: Induction of apoptosis in human MDA-MB-361 cells assessed as upregulation of cytochrome c expression at 15 uM after 24 hrs by Western blotting; type: functional
Outline: (§3)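 Cells (1 × 10^7/well) grown 24 h in serum-free medium at 37 °C, then treated 24 h, with ethanol as control. Harvested by trypsin and lysed in TNN buffer (50 mM Tris-HCl pH 7.4, NP-40, protease inhibitors). Cytosolic fraction taken from a 10,000 g spin. Protein measured by BCA and equal amounts run on 10% SDS-PAGE. Blotted to nitrocellulose, probed with monoclonal antibodies plus a β-actin reprobe, detected by ECL. Densitometry as mean of triplicates.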

MDA-MB-361 [5] = assay: Induction of apoptosis in human MDA-MB-361 cells assessed as upregulation of caspase 3 expression at 15 uM after 24 hrs by Western blotting; type: functional; outline: as §3
HepG2 [6] = assay: Modulation of lipid peroxidation in human HepG2 cells assessed as malondialdehyde production after 24 hrs by thiobarbituric acid assay; type: functional, cell-based; outline: as §2
HepG2 [7] = assay: Induction of apoptosis in human HepG2 cells assessed as upregulation of cytochrome c expression at 15 uM after 24 hrs by Western blotting; type: functional; outline: as §3
HepG2 [8] = assay: Induction of apoptosis in human HepG2 cells assessed as upregulation of caspase 3 expression at 15 uM after 24 hrs by Western blotting; type: functional, cell-based; outline: as §3

Row | Structure (SMILES) | IC50 (HepG2 [1]) [µM] | IC50 (MDA-MB-361 [2]) [µM] | IC50 (SK-MEL-1) [µM] | growth inhibition (GI) (A549) | growth inhibition (GI) (HL-60) | Activity (HFL1) | Activity (MDA-MB-361 [3]) [nmol] | Activity (MDA-MB-361 [4]) [%] | Activity (MDA-MB-361 [5]) [%] | growth inhibition (GI) (SK-MEL-1) | IC50 (A549) [µM] | IC50 (HL-60) [µM] | Activity (HepG2 [6]) | Activity (HepG2 [7]) [%] | Activity (HepG2 [8])
1 | CCCCC/C=C\C/C=C\CCCCCCCC(=O)Oc1c(C(C)C)cccc1C(C)C | 3.3 | 2.76 | 4.1 | Active | Active | Non-toxic | 0.25 | 36.6 | 33.7 | – | – | – | – | – | –
2 | CCCCC/C=C\C/C=C\C/C=C\C/C=C\CCCC(=O)Oc1ccc(C(C)C)cc1C(C)C | 3.7 | 7.5 | – | – | – | Toxic | – | – | – | Active | 5.3 | 4.4 | Dose-dependent effect | 24.7 | inactive
3 | COc1cccc2c1C(=O)c1c(O)c3c(c(O)c1C2=O)C[C@@](O)(C(=O)CO)C[C@@H]3O[C@H]1C[C@H](N)[C@H](O)[C@H](C)O1 [DOXORUBICIN] | 2.17 | 2.03 | 3.09 | – | – | Non-toxic | – | – | – | – | 3.6 | 3.14 | – | – | –
4 | CCCCC/C=C\C/C=C\CCCCCCCC(=O)Oc1ccc(C(C)C)cc1C(C)C | 4.1 | 3.2 | 4.9 | Active | Active | Non-toxic | 0.25 | 35.2 | 32.6 | – | – | – | – | – | –
5 | CCCCC/C=C\C/C=C\C/C=C\C/C=C\CCCC(=O)Oc1c(C(C)C)cccc1C(C)C | 3.1 | 7.21 | – | – | – | – | – | – | – | Active | 4.6 | 3.9 | Dose-dependent effect | 24.2 | inactive
